Assay outcomes deposited in PubChem BioAssay by several laboratories.
Sampled rows, rich in hits. Any-hit rate of the full collection: about 2.4%.
Fh CTSL1 inh = Fasciola hepatica cathepsin L1 inhibitors, primary screen, counter-screen for PFM18AAP inhibitor project, biochemical, QFRET, fluorogenic peptide substrate | inhibition, % at 5.96 µM | actives 0.49% (n = 300,000) | recombinant F. hepatica cathepsin L1, Z-Leu-Arg-MCA fluorescence;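 active means inhibition above the mean of all tested compounds plus 3 SD, set per screening campaign, cut at about 17% in these data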;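 further: 0% = plate median of test compound wells and 100% = 1 µM Z-Phe-Ala-diazomethylketone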
T cruzi repl = inhibitors of intracellular T. cruzi growth, primary screen, luminescence, NIH3T3 host cells. actives 1.4% (n = 300,000). T. cruzi beta-gal in NIH3T3, 90 h. AID 1885, 2009. inhibition, % (concentration not given with the values);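 active means mean inhibition across valid replicates above about 55%, limit read from the data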;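 further: signal also drops with host cell toxicity which is not excluded here; 0% = plate median of DMSO wells and 100% = zero luminescence signal; higher percent means less beta-gal luminescence so fewer parasites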
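compound dosing = single 50 nL compound addition per well in DMSO | material = NIH/3T3 host cells with β-galactosidase reporter T. cruzi | input = 5,000 host fibroblasts per well | timing = ≥90 h infection period, 3 h prior cell attachment | read-out basis = percent inhibition of parasite-derived β-gal signal | detection = GalScreen β-gal luminescence, detergent lysis, 60 min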
H9c2 protect = cardioprotection against H2O2-induced cell death, primary screen, uHTS, H9c2 cells, ATPLite luminescence | H9c2 cardiomyocytes, H2O2 injury protection, 2 h | protection from H2O2 cell death, % at 20 µM | actives 0.63% (n = 360,000) | AID 588492, 2011;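 active means compounds giving at least 50% protection of heart cells from peroxide-induced death in the single-dose screen, raw or plate-pattern-corrected value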;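 further: 0% = DMSO wells with peroxide and 100% = DMSO wells without peroxide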
JMJD2C inh = inhibitors of GASC-1 histone demethylase, primary screen, biochemical, fluorescence, DELFIA europium; Lysine-specific demethylase 4C (Homo sapiens), Q9H3R0; GST-JMJD2C(1-420) H3K9me3 demethylation; inhibition, % at 2.35 µM; actives 0.069% (n = 330,000);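 active means more than half of a compound's replicate wells show inhibition beyond 50%, single wells judged on their own value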;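 further: signal counts dimethyl H3K9 product captured on neutravidin plate; 0% = median of DMSO wells and 100% = 0.3 times that DMSO median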
Target sequence (Q9H3R0 1-420 limits assumed): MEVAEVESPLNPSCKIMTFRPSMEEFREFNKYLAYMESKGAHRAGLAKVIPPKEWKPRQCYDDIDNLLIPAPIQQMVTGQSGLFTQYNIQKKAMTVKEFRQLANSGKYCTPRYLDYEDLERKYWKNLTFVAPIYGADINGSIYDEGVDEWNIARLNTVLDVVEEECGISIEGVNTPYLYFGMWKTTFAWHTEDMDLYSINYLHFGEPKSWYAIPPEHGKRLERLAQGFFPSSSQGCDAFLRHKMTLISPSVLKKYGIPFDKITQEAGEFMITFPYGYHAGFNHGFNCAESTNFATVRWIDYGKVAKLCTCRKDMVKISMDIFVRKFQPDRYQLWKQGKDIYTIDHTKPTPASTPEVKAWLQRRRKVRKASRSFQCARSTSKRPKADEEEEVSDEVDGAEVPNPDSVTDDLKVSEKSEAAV
PP5 inh = PP5 phosphatase inhibitors, primary screen, biochemical, fluorescence | inhibition, % at 6.7 µM | purified PP5c, OMFP substrate fluorescence | actives 0.18% (n = 320,000) | Serine/threonine-protein phosphatase 5 (Homo sapiens), P53041;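 active means inhibition above the campaign's mean inhibition across all tested compounds plus 3 SD, cut at about 9.5% in these data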;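 further: 0% = DMSO only and 100% = 100 µM cantharidin control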
pCIP destab = p/CIP-EGFP fusion destabilizers, primary screen, fluorescence, F442A cells; Q05BA5; AID 1984, 2009; actives 0.01% (n = 290,000); 16 h; decrease of EGFP signal, % at 10 µM;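 active means EGFP signal decrease of at least 30% at 10 µM or well 3 SD below plate mean, unless failing retest; inactive means the rest, including hits failing retest or dose response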
* hit, by the source's call; / = not tested or not shown.

SMILES	Fh CTSL1 inh	T cruzi repl	H9c2 protect	JMJD2C inh	PP5 inh	pCIP destab
COC(=O)NCc1ccc(Cl)c(Cl)c1	2	-13	6	-6	0	-6
COc1cc(C=C2CCCC(=Cc3ccc(OCC4CO4)c(OC)c3)C2=O)ccc1OCC1CO1 (stereo not drawn)	/	/	81*	/	/	/
CCOc1ccc2nc(NC(=O)C3CCCN(S(=O)(=O)c4cccc5nonc45)C3)sc2c1 (stereo not drawn)	3	57*	-1	9	1	-17
O=C(COC(=O)c1ccc(Br)c(S(=O)(=O)N2CCOCC2)c1)NC1CC1	/	/	1	1	/	/
CCCC(C)NC(=O)Cc1ccccc1 (stereo not drawn)	-2	-6	7	0	1	-9
COc1ccc(C(=O)C(C)OC(=O)c2nc3nccc(C)n3n2)cc1 (stereo not drawn)	/	/	-1	-6	-4	/
Cc1c(C(=O)Nc2ccc(F)cc2)sc2ncn(CC(=O)N3CCCCC3)c(=O)c12	0	16	7	-1	1	-8
COc1ccc(OCCCC(=O)Nc2cc(Cl)ccc2-n2cncn2)cc1	3	-3	-4	-1	0	/
O=C(/C=C/c1ccccc1)NC(NC(=S)Nc1cc(Cl)ccc1Cl)C(Cl)(Cl)Cl (stereo not drawn)	10	75*	-14	14	1	-1
O=C(COc1ccccc1Cc1ccccc1)NCCCN1CCOCC1	20*	-15	-3	-10	-1	-5
Cc1ccc(NC(=O)NC2=N/C(=C(/C#N)C(=O)N3CCCC3)c3ccccc32)cc1	5	14	70*	12	2	-27
CN(CCOc1ccccc1)C(=O)c1cc(S(=O)(=O)N2CCOCC2)c(Cl)cc1Cl	/	/	4	/	/	/
CCN1CCN(Cc2cccc(Oc3ccccc3)c2)CC1	-3	59*	-6	-2	-1	-2
C/C=C(\C)C(=O)OC1CC(C)(C)C[C@H]2C3=CC[C@@H]4[C@@]5(C)CCC(O[C@@H]6O[C@@H](C(=O)O)[C@@H](O)C(O[C@@H]7OC[C@H](O)[C@@H](O)[C@@H]7O[C@@H]7OC(CO)C(O)[C@@H](O)[C@@H]7O)C6O[C@@H]6OC(CO)C(O)C(O)C6O)[C@@](C)(CO)[C@@H]5CC[C@]4(C)[C@]3(C)CC(O)[C@@]12CO (stereo partly drawn)	/	/	-5	/	/	/
CCOC(=O)c1cc(-c2ccccc2)sc1NC(=O)CN1C(=O)NC(CC)(c2ccc(F)cc2)C1=O (stereo not drawn)	3	60*	-7	-9	0	-1
CC(=O)c1sc(NC(=O)C2CCCN2S(=O)(=O)c2ccccc2F)nc1C (stereo not drawn)	/	/	8	/	0	/
COc1cc(-c2cc(NC(C)=O)c3ncc(-c4ccccc4)n3c2)cc(OC)c1OC	/	/	70*	/	/	/
COC(=O)c1sc(NC(=O)c2ccc([N+](=O)[O-])o2)c(C#N)c1C	10	57*	-14	-5	3	-16
COc1cc2c(cc1OC)CN(C(=O)CSc1n[nH]c(N)n1)CC2	-4	-1	8	54*	0	-4
Cc1noc(C)c1CSCC(=O)NCCN1C(=O)S/C(=C\c2ccccc2F)C1=O	-20	-2	4	1	-2	/
CC(=O)c1ccc(N2CCN(C(=O)c3ccc(Cn4c(=S)[nH]c5ccc(N6CCOCC6)cc5c4=O)cc3)CC2)cc1	9	70*	-8	28	1	7
COc1ccc(C2=NS(=O)(=O)N(C)C(C(=O)NCc3ccc4c(c3)OCO4)=C2)cc1OC	2	-1	12	6	1	-7
Fc1ccc(-c2cc3nc(-c4ccccc4)cc(N4CCN(CCN5CCOCC5)CC4)n3n2)cc1	/	55*	-5	43	/	-2
O=C(COC(=O)c1ccc([N+](=O)[O-])o1)Nc1ccc(N2CCOCC2)cc1	/	/	52*	-4	/	/
COc1ccc(CN2CCN(Cc3cccc4nonc34)CC2CCO)c(C)c1C (stereo not drawn)	1	66*	-8	-10	-3	2
SMILES	Fh CTSL1 inh	T cruzi repl	H9c2 protect	JMJD2C inh	PP5 inh	pCIP destab
CCN(CC)C(C(=O)NC1CCCCC1)c1ccc(C)cc1 (stereo not drawn)	-2	-12	0	-11	0	-2
COC(=O)c1cc(C(=O)Nc2ccc(S(=O)(=O)NC(C)(C)C)cc2)cc([N+](=O)[O-])c1	-1	56*	-1	-1	4	-4
Cc1c(C(=O)OC(C)CCN(C)C)oc2ccccc12 (stereo not drawn)	-3	57*	4	34	0	2
Cc1ccc(/C(N)=N/OC(=O)N2CCOCC2)cc1	-5	55*	13	4	3	0
CC12CN3CC(C)(CN(C1)C3c1ccc([N+](=O)[O-])o1)C2=O (stereo not drawn)	-3	80*	4	9	1	-11
Cc1cc(-c2nc(-c3ccncc3)no2)ccc1[N+](=O)[O-]	0	-12	-2	4	2	7
CCc1nc2c(OCc3cccc(Cl)c3)cccn2c1N(C)C(=O)c1ccncc1	/	/	-1	/	/	/
Cn1c(N)c(C(=O)COC(=O)/C=C/c2ccc(Cl)c(Cl)c2)c(=O)n(C)c1=O	/	/	-12	3	/	/
COc1ccc(CNC(=O)Oc2ccccc2)cc1Cl	19*	-1	3	-3	-1	2
Cc1cccc(Cl)c1OCCCCn1ccnc1	5	66*	-5	-7	1	-1
CCc1ccc(N=c2c([N+](=O)[O-])nn(-c3ccccc3)n2O)cc1	-2	56*	2	-21	3	-18
COc1ccc2c(c1)NC(C)(C)C=C2C	-2	66*	-11	-4	1	-10
COc1ccc(C(c2nnnn2C2CCCCC2)N2CCN(C/C=C/c3ccccc3)CC2)cc1 (stereo not drawn)	/	/	-7	/	/	/
CCc1ccc(OCC(=O)NC(NC(=S)Nc2ccccc2C)C(Cl)(Cl)Cl)cc1 (stereo not drawn)	0	55*	-6	7	2	-6
O=C(c1ccc(F)cc1)C(CN1CCOCC1)c1ccccc1 (stereo not drawn)	0	58*	-14	0	1	-18
COc1cc(-c2cnc3c(NC(C)=O)cc(-c4ccccc4CN(C)C)cn23)cc(OC)c1OC	/	/	4	/	/	/
CCN(CC)c1nc(SCCOC(=O)Nc2ccccc2)nc(N(CC)CC)n1	0	68*	-9	-3	6	-12
OC1c2cc(Br)ccc2N=C2CCCN21 (stereo not drawn)	-7	55*	4	25	0	1
Cc1cc(C)cc(N(C(=O)C(F)(F)F)C(C(=O)NC2CCCCC2)c2cccs2)c1 (stereo not drawn)	1	-3	-3	-3	0	-1
O=C(O)CCNc1cc(N2CCN(C(=O)c3ccco3)CC2)c2noc3c2c1C(=O)c1ccccc1-3	22*	0	4	-8	7	-17
Cc1ccc(NC(=O)c2ccc(=O)n(CC(=O)Nc3ccccc3)n2)cc1	-4	-22	-2	0	3	-1
